Results taken from ChEMBL document CHEMBL1156332, “Polysubstituted pyrazoles, part 6. Synthesis of some 1-(4-chlorophenyl)-4-hydroxy-1H-pyrazol-3-carbonyl derivatives linked to nitrogenous heterocyclic ring systems as potential antitumor agents” (2010).

Legend:
Format in all cases: functional
[1] = tested on: HL-60(TB); assay: Growth inhibition of human HL-60(TB) cells after 48 hrs by sulforhodamine B assay; conditions: HL-60, 48 h
Outline: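 NCI 60-cell panel. Cells were preincubated 24 h at 37 °C in 5% CO2, then time-zero plates were TCA-fixed. Drugs were dissolved in DMSO and given at five concentrations (10-fold or half-log dilutions) for 48 h. Suspension cells were fixed with TCA (16% final), stained with 0.4% SRB and read at 515 nm. GI50 is the concentration giving 50% decrease in net growth, taken from log concentration–growth curves.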

[2] = tested on: A549; assay: Growth inhibition of human A549 cells after 48 hrs by sulforhodamine B assay; conditions: A549, 48 h
Outline: (§1)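 NCI 60-line panel, five concentrations (0.01–100 µM) from DMSO stock diluted in medium with gentamicin. Cells were plated 24 h before dosing, with time-zero plates fixed at drug addition, then exposed 48 h at 37 °C, 5% CO₂. Adherent cells were fixed with cold TCA (10% final) and suspension cells with 16% TCA. Staining used 0.4% SRB, solubilised in 10 mM Tris and read at 515 nm. GI₅₀ was taken from log concentration–% growth curves.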

[3] = tested on: COLO 205; assay: Growth inhibition of human COLO205 cells after 48 hrs by sulforhodamine B assay; conditions: COLO 205, 48 h; outline: as §1
[4] = tested on: HCC 2998; assay: Growth inhibition of human HCC2998 cells after 48 hrs by sulforhodamine B assay; conditions: HCC 2998, 48 h; outline: as §1
[5] = tested on: HCT-15; assay: Growth inhibition of human HCT15 cells after 48 hrs by sulforhodamine B assay; conditions: HCT-15, 48 h; outline: as §1
[6] = tested on: SW-620; assay: Growth inhibition of human SW620 cells after 48 hrs by sulforhodamine B assay; conditions: SW-620, 48 h
Outline: (§2)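 Adherent lines plated and held 24 h at 37 °C, 5% CO2, 100% humidity; time-zero plates TCA-fixed at drug addition. Drugs from DMSO stocks were made into five concentrations by 10-fold or half-log serial dilution and applied for 48 h continuous exposure. Cells were fixed with cold TCA (10% final) for 60 min at 4 °C, then stained with 0.4% SRB in 1% acetic acid for 10 min. Dye was solubilized in 10 mM Tris base and read at 515 nm. GI50 was taken from log concentration–growth curves.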

[7] = tested on: SF-268; assay: Growth inhibition of human SF268 cells after 48 hrs by sulforhodamine B assay; conditions: SF-268, 48 h; outline: as §1
[8] = tested on: SF-295; assay: Growth inhibition of human SF295 cells after 48 hrs by sulforhodamine B assay; conditions: SF-295, 48 h; outline: as §1
[9] = tested on: SNB-19; assay: Growth inhibition of human SNB19 cells after 48 hrs by sulforhodamine B assay; conditions: SNB-19, 48 h; outline: as §2
[10] = tested on: SNB-75; assay: Growth inhibition of human SNB75 cells after 48 hrs by sulforhodamine B assay; conditions: SNB-75, 48 h; outline: as §2
[11] = tested on: U-251; assay: Growth inhibition of human U251 cells after 48 hrs by sulforhodamine B assay; conditions: U-251, 48 h; outline: as §2
[12] = tested on: SK-MEL-5; assay: Growth inhibition of human SK-MEL-5 cells after 48 hrs by sulforhodamine B assay; conditions: SK-MEL-5, 48 h; outline: as §2
[13] = tested on: UACC-257; assay: Growth inhibition of human UACC257 cells after 48 hrs by sulforhodamine B assay; conditions: UACC-257, 48 h; outline: as §2
[14] = tested on: UACC-62; assay: Growth inhibition of human UACC62 cells after 48 hrs by sulforhodamine B assay; conditions: UACC-62, 48 h; outline: as §2
[15] = tested on: OVCAR-4; assay: Growth inhibition of human OVCAR4 cells after 48 hrs by sulforhodamine B assay; conditions: OVCAR-4, 48 h; outline: as §1
[16] = tested on: OVCAR-5; assay: Growth inhibition of human OVCAR5 cells after 48 hrs by sulforhodamine B assay; conditions: OVCAR-5, 48 h; outline: as §1
[17] = tested on: OVCAR-8; assay: Growth inhibition of human OVCAR8 cells after 48 hrs by sulforhodamine B assay; conditions: OVCAR-8, 48 h; outline: as §1
[18] = tested on: 786-0; assay: Growth inhibition of human 786-0 cells after 48 hrs by sulforhodamine B assay; conditions: 786-0, 48 h; outline: as §1
[19] = tested on: A498; assay: Growth inhibition of human A498 cells after 48 hrs by sulforhodamine B assay; conditions: A498, 48 h; outline: as §1
[20] = tested on: ACHN; assay: Growth inhibition of human ACHN cells after 48 hrs by sulforhodamine B assay; outline: as §1
[21] = tested on: CAKI-1; assay: Growth inhibition of human Caki1 cells after 48 hrs by sulforhodamine B assay; conditions: CAKI-1, 48 h; outline: as §1
[22] = tested on: RXF 393; assay: Growth inhibition of human […] cells after 48 hrs by sulforhodamine B assay; conditions: RXF 393, 48 h; outline: as §1
[23] = tested on: SN12C; assay: Growth inhibition of human SN12C cells after 48 hrs by sulforhodamine B assay; outline: as §2
[24] = tested on: TK-10; assay: Growth inhibition of human TK10 cells after 48 hrs by sulforhodamine B assay; conditions: TK-10, 48 h; outline: as §2
[25] = tested on: UO-31; assay: Growth inhibition of human UO31 cells after 48 hrs by sulforhodamine B assay; conditions: UO-31, 48 h; outline: as §2
[26] = tested on: MCF7; assay: Growth inhibition of human MCF7 cells after 48 hrs by sulforhodamine B assay; conditions: MCF7, 48 h; outline: as §1
[27] = tested on: NCI/ADR-RES; assay: Growth inhibition of human NCI/ADR-RES cells after 48 hrs by sulforhodamine B assay; outline: as §1
[28] = Growth inhibition of human Hs 578T cells after 48 hrs by sulforhodamine B assay; outline: as §1
[29] = tested on: MDA-MB-435; assay: Growth inhibition of human MDA-MB-435 cells after 48 hrs by sulforhodamine B assay; conditions: MDA-MB-435, 48 h; outline: as §1
[30] = tested on: MDA-MB-468; assay: Growth inhibition of human MDA-MB-468 cells after 48 hrs by sulforhodamine B assay; conditions: MDA-MB-468, 48 h; outline: as §1
[31] = Cytotoxicity against human leukemia cells after 48 hrs by sulforhodamine B assay; conditions: Leukemia cell
Outline: (§3)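 NCI five-dose screen: about 60 human tumour lines grouped into nine subpanels were plated and incubated 24 h before dosing. Compounds went in as DMSO stock and were diluted in medium to five final concentrations (0.01–100 µM). Exposure was 48 h continuous at 37 °C, 5% CO₂, followed by TCA fixation and SRB staining read at 515 nm. Per-line GI₅₀, TGI and LC₅₀ came from log concentration–% growth curves, averaged per subpanel as MG-MID.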

[32] = Cytotoxicity against human lung cancer cells after 48 hrs by sulforhodamine B assay; conditions: Cancer cell lines; outline: as §3
[33] = Cytotoxicity against human colon cancer cells after 48 hrs by sulforhodamine B assay; conditions: Cancer cell lines; outline: as §3
[34] = Cytotoxicity against human CNS cancer cells after 48 hrs by sulforhodamine B assay; conditions: Cancer cell lines; outline: as §3
[35] = Cytotoxicity against human melanoma cells after 48 hrs by sulforhodamine B assay; conditions: Melanoma cell; for CC50: read-out: LC50 (the source's name); outline: as §3
[36] = Cytotoxicity against human ovarian cancer cells after 48 hrs by sulforhodamine B assay; conditions: Cancer cell lines; outline: as §3
[37] = Cytotoxicity against human prostate cancer cells after 48 hrs by sulforhodamine B assay; conditions: Cancer cell lines; outline: as §3
[38] = Cytotoxicity against human breast cancer cells after 48 hrs by sulforhodamine B assay; conditions: Cancer cell lines; outline: as §3

## O=C1CC(=O)N(C(=O)c2nn(-c3ccc(Cl)cc3)cc2O)N1
[1]
  GI50: 0.77 µM
[2]
  GI50: 0.36 µM
[3]
  GI50: 0.94 µM
[4]
  GI50: 4.74 µM
[5]
  GI50: 0.49 µM
[6]
  GI50: 2.32 µM
[7]
  GI50: 0.51 µM
[8]
  GI50: 0.15 µM
[9]
  GI50: 0.51 µM
[10]
  GI50: 0.24 µM
[11]
  GI50: 0.18 µM
[12]
  GI50: 1.92 µM
[13]
  GI50: 1.86 µM
[14]
  GI50: 0.39 µM
[15]
  GI50: 1.52 µM
[16]
  GI50: 8.08 µM
[17]
  GI50: 0.64 µM
[18]
  GI50: 3.77 µM
[19]
  GI50: 0.11 µM
[20]
  GI50: 0.58 µM
[21]
  GI50: 0.65 µM
[22]
  GI50: 0.31 µM
[23]
  GI50: 0.5 µM
[24]
  GI50: 0.35 µM
[25]
  GI50: 0.55 µM
[26]
  GI50: 1.56 µM
[27]
  GI50: 0.94 µM
[28]
  GI50: 0.19 µM
[29]
  GI50: 0.33 µM
[30]
  GI50: 0.72 µM
[31]
  GI50: 0.42 µM
  TGI: 10.8 µM
[32]
  GI50: 0.51 µM
  TGI: 80.3 µM
[33]
  GI50: 1.51 µM
  TGI: 86.2 µM
[34]
  GI50: 0.33 µM
  TGI: 87.9 µM
[35]
  GI50: 1.6 µM
  TGI: 50.1 µM
  CC50: 85.2 µM
[36]
  GI50: 1.08 µM
  TGI: 84 µM
[37]
  GI50: 0.67 µM
[38]
  GI50: 0.82 µM
  TGI: 79.6 µM

## Cc1cc(C)n(C(=O)c2nn(-c3ccc(Cl)cc3)cc2O)n1
[1]
  GI50: 3.96 µM
[2]
  GI50: 3.72 µM
[3]
  GI50: 18.5 µM
[4]
  GI50: 15.1 µM
[5]
  GI50: 3.53 µM
[6]
  GI50: 8.02 µM
[7]
  GI50: 4.13 µM
[8]
  GI50: 1.81 µM
[9]
  GI50: 3.6 µM
[10]
  GI50: 3.52 µM
[11]
  GI50: 2.68 µM
[12]
  GI50: 6.76 µM
[13]
  GI50: 16.6 µM
[14]
  GI50: 3.46 µM
[15]
  GI50: 9.19 µM
[16]
  GI50: 4.98 µM
[17]
  GI50: 5.96 µM
[18]
  GI50: 9.64 µM
[19]
  GI50: 2.9 µM
[20]
  GI50: 3.77 µM
[21]
  GI50: 4.23 µM
[22]
  GI50: 4.58 µM
[23]
  GI50: 3.37 µM
[24]
  GI50: 4.71 µM
[25]
  GI50: 3.01 µM
[26]
  GI50: 4.52 µM
[27]
  GI50: 4.42 µM
[28]
  GI50: 3.21 µM
[29]
  GI50: 3.94 µM
[30]
  GI50: 8.9 µM
[31]
  GI50: 3.65 µM
  TGI: 74.3 µM
[32]
  GI50: 4.69 µM
  TGI: 81.7 µM
[33]
  GI50: 8.13 µM
  TGI: 85.1 µM
[34]
  GI50: 3.13 µM
  TGI: 69.2 µM
[35]
  GI50: 4.95 µM
  TGI: 71.4 µM
  CC50: 92.8 µM
[36]
  GI50: 5.27 µM
  TGI: 87.8 µM
[37]
  GI50: 6.64 µM
[38]
  GI50: 4.96 µM

## Cc1c2c(nn1C(=O)c1nn(-c3ccc(Cl)cc3)cc1O)-c1ccccc1CC2
[1]
  GI50: 0.051 µM
[2]
  GI50: 0.034 µM
[3]
  GI50: 0.291 µM
[4]
  GI50: 0.502 µM
[5]
  GI50: 0.052 µM
[6]
  GI50: 0.36 µM
[7]
  GI50: 0.048 µM
[8]
  GI50: 0.02 µM
[9]
  GI50: 0.045 µM
[10]
  GI50: 0.029 µM
[11]
  GI50: 0.031 µM
[12]
  GI50: 0.37 µM
[13]
  GI50: 0.21 µM
[14]
  GI50: 0.051 µM
[15]
  GI50: 0.264 µM
[16]
  GI50: 0.072 µM
[17]
  GI50: 0.053 µM
[18]
  GI50: 0.319 µM
[19]
  GI50: 0.024 µM
[20]
  GI50: 0.048 µM
[21]
  GI50: 0.127 µM
[22]
  GI50: 0.047 µM
[23]
  GI50: 0.041 µM
[24]
  GI50: 0.033 µM
[25]
  GI50: 0.099 µM
[26]
  GI50: 0.121 µM
[27]
  GI50: 0.046 µM
[28]
  GI50: 0.021 µM
[29]
  GI50: 0.037 µM
[30]
  GI50: 0.262 µM
[31]
  GI50: 0.042 µM
  TGI: 10.2 µM
[32]
  GI50: 0.047 µM
  TGI: 68.1 µM
[33]
  GI50: 0.221 µM
  TGI: 86.3 µM
[34]
  GI50: 0.036 µM
  TGI: 69.1 µM
[35]
  GI50: 0.14 µM
  TGI: 52.1 µM
  CC50: 86.4 µM
[36]
  GI50: 0.115 µM
  TGI: 83.6 µM
[37]
  GI50: 0.044 µM
[38]
  GI50: 0.082 µM
  TGI: 91.7 µM
